# Source: PubChem BioAssay (Johns Hopkins Ion Channel Center)
# Rows were chosen to be rich in hits. Some 2.3% of all compounds tested hit in one or more screens of this group.
# TRPC4 agonist = opens the mouse TRPC4 cation channel; Q9QUQ5; HEK293 TRPC4beta/mu-opioid, Fluo4 calcium fluorescence; active compounds read high; B-score at 10 µM; 310,000 compounds, 0.49% hits;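 active means B-score above 5 SD of library B-scores, and initial fluorescence ratio not above library mean plus 5 SD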;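 further: positive B-score marks a calcium rise read as TRPC4 activation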
#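 System – HEK293 cells stably co-expressing mouse TRPC4beta and mu-opioid receptor · Signal – Fluo4 calcium-sensitive dye fluorescence, kinetic, 1 Hz baseline · Benchmarks – buffer (low) and maximal DAMGO (high) · Read-out – B score of integrated fluorescence ratio per well · Incubation – dye loading 45 min room temperature, 110 s kinetic read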
# TRPC6 inh = mouse TRPC6 channel inhibition | Q61143 | HEK293-TRPC6, membrane potential dye, ACh-evoked depolarization; active compounds read low | B-score at 10 µM | 310,000 compounds, 1.1% hits | AID 2553;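 active means B-score under library mean minus 3 SD, initial fluorescence not abnormally high, positive integrated signal ratio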;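 further: B-score derived from integrated fluorescence ratio over the kinetic read; more negative B-score means stronger inhibition of depolarization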
# TRPC6 activator = activates the mouse TRPC6 cation channel; Q61143; 310,000 compounds, 0.13% hits; AID 2550; B-score at 10 µM; HEK293-TRPC6 membrane potential dye fluorescence; active compounds read high;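 active means B-score of the integrated fluorescence ratio above library mean plus 3 SD, and starting fluorescence ratio within library mean plus 5 SD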;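 further: higher score means more depolarization so channel activation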
# TRPC4 block = inhibitors of mouse TRPC4 channel. Q9QUQ5. 300,000 compounds, 0.39% hits. AID 2247. HEK293 TRPC4beta/mu-opioid, DAMGO-evoked Fluo4 calcium flux; active compounds read low. B-score at 10 µM;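 active means B-score over 3 SD under the library average, no early fluorescence shift, positive overall ratio signal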
#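 test system = HEK293 cells with stable TRPC4beta plus mu-opioid receptor expression | detection = Fluo4 Ca2+ flux fluorescence | read-out = integrated fluorescence ratio relative to baseline, converted to per-well B score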
# TRPC4 potent = allosteric potentiators of mouse TRPC4 channel; Q9QUQ5; HEK293 TRPC4beta/mu-opioid, DAMGO EC20, Fluo-4 Ca2+ flux; active compounds read high; B-score at 10 µM; 310,000 compounds, 0.42% hits; AID 2227;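 active means B-score of calcium response area above 5 SD of library B-scores, with initial fluorescence ratio within 5 SD of library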;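 further: B-score of integrated fluorescence ratio over time as area under calcium response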
# * = called active by the depositor; i = inactive; . = no result given.
SMILES,TRPC4 agonist,TRPC6 inh,TRPC6 activator,TRPC4 block,TRPC4 potent
O=C(Nc1ccccc1)C1=C[C@H](C2CCCCC2)C[C@H](OCc2ccc(CO)cc2)O1,i,i,i,i,19*
CC(=O)c1ccc(N2CCN(CC(O)COC(c3ccccc3)c3ccccc3C)CC2)cc1 (stereo unspecified),i,i,i,i,12*
CCOC(=O)c1c(NC(NC(C)=O)C(Cl)(Cl)Cl)sc2c1CCCC2 (stereo unspecified),i,i,i,i,21*
CC1C/C(=N/NC(=O)c2ccc(CSc3nc4ccccc4[nH]3)cc2)CC(C)(C)C1 (stereo unspecified),i,i,i,i,i
COc1cccc(C2=NCCc3cc4c(cc32)OCO4)c1OC,i,i,i,i,i
O=C(Nc1ccon1)c1csc2ccccc12,i,i,i,-7*,i
COc1ccc(OCC(=O)Nc2ccccc2N2CCCCC2)cc1,i,i,i,i,i
CCN1CCN(C(CNS(=O)(=O)c2ccc(F)cc2)c2cccnc2)CC1 (stereo unspecified),i,i,i,i,i
Cc1nc(Cl)c(C(=O)NCc2ccccc2)c(C)c1Cl,i,i,i,i,i
CC(C)(C)C(=O)N1CCN(c2ccc([N+](=O)[O-])cc2-n2cccc2)CC1,i,i,i,i,16*
CN(C)C(CNC(C(=O)Nc1ccc([N+](=O)[O-])cc1Br)c1ccccc1)c1ccccc1 (stereo unspecified),74*,i,i,i,i
COc1ccc2c(c1OC)C(=O)OC2C1c2c(cc3c(c2OC)OCO3)CCN1C (stereo unspecified),i,i,i,i,i
O=C1CC(O)(C(F)F)Oc2ccc3ccccc3c21 (stereo unspecified),i,i,i,i,i
CN(C)C(CNC(=S)Nc1ccccc1Cl)c1cccnc1 (stereo unspecified),104*,i,i,i,i
Cc1oc(-c2ccc(Cl)cc2)nc1CN1CCC(C(=O)NCc2cccs2)CC1,i,i,i,-6*,i
CCC(C)c1ccc(N(CC(=O)NC(C)(C)C)C(=O)CNC(=O)c2cccs2)cc1 (stereo unspecified),i,i,i,i,i
COc1ccccc1CC(Cc1nc2ccccc2[nH]1)c1nc2ccccc2[nH]1 (stereo unspecified),i,i,i,-6*,i
CN(C)CCCN(C(=O)c1ccc2ccccc2c1)c1nc2cc3c(cc2s1)OCO3,i,i,i,i,i
COc1cccc(NC(=O)n2ncc3c(C)cccc32)c1,i,i,i,i,i
CCOc1ccc2ncc(C(=O)c3ccc(OC)cc3)c(N3CCN(CC)CC3)c2c1,120*,i,i,i,i
Cc1cccc(OCC(=O)NC(=S)NNC(=O)c2ccncc2)c1,i,i,i,i,i
CCN(CC)CCCOc1ccc(Cl)c(Cl)c1,46*,i,i,i,24*
CN(C)C(CNC(=O)Cc1cccc(C(F)(F)F)c1)c1ccccc1 (stereo unspecified),161*,i,i,-7*,i
CCCCc1nc(N2CCOCC2)c(C#N)c2c1CCCC2,i,i,i,-6*,i
O=C(Cc1ccc(F)cc1)Nc1ccc(Cl)cn1,i,i,i,i,i
SMILES,TRPC4 agonist,TRPC6 inh,TRPC6 activator,TRPC4 block,TRPC4 potent
COc1cc2nc(N(CCCN(C)C)C(=O)c3ccc(S(=O)(=O)N4CCc5ccccc54)cc3)sc2cc1OC,i,i,i,i,i
O=C(CCc1ccccc1)Nc1ccnn1C1CCN(C/C=C/c2ccccc2)CC1,i,i,i,-6*,i
Cc1ccc(C(=O)Nc2ccc(N3CCN(S(C)(=O)=O)CC3)cc2)cc1C,i,i,i,i,i
CCCCN(CCCC)/C(N)=N/c1nc(C)cc(C)n1,i,i,i,-7*,i
CC(C)Cc1ccc(C(C)C(N)=NCCc2ccccc2)cc1 (stereo unspecified),i,i,i,i,10*
CC(=O)Nc1ccc(S(=O)(=O)N(C)CC(=O)OCC(=O)N2CC(C)OC(C)C2)cc1 (stereo unspecified),i,i,i,i,i
Cc1cccc(CN2CCCC(C(=O)N3CCc4ccccc4C3)C2)c1 (stereo unspecified),70*,i,i,i,i
O=C(CSc1n[nH]c(=O)n1-c1cccnc1)Nc1ccccc1,i,i,i,i,i
